Assay results published in ChEMBL document CHEMBL1124418, “Antitumor agents. 100. Inhibition of human DNA topoisomerase II by cytotoxic ether and ester derivatives of podophyllotoxin and alpha-peltatin” (1989).
Converted amounts (≈) assume the structure as drawn.

Tests used:
[1] = molecular target: DNA topoisomerase II (Homo sapiens) (UniProt P11388+Q02880); assay: Compound was tested for inhibition against human DNA topoisomerase II; format: protein assay; parameters: concentration or dose not given beside the values; settings: concentration not given here
[2] = Compound was tested for in vitro cytotoxicity in KB cells after 3 days of incubation; format: functional; settings: Homo sapiens, 72 h, read-out: ED50 (the source's name)
Outline: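 KB human tumor cells exposed to drug for 3 days; read-out was cell number. ED50 was taken as the drug concentration giving 50% reduction in cell number. Values are marked as preliminary.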

Compound	inhibition [1] [%]	EC50 [2] [µg/mL]
COc1cc([C@@H]2c3cc4c(cc3[C@@H](O)[C@H]3COC(=O)[C@H]23)OCO4)cc(OC)c1O [4'-DEMETHYLEPIPODOPHYLLOTOXIN]	50	0.06 (≈ 0.15 µM)
CCC(=O)Oc1c2c(cc3c1OCO3)[C@@H](c1cc(OC)c(O)c(OC)c1)[C@H]1C(=O)OC[C@@H]1C2	25	0.005 (≈ 0.011 µM)
C/C=C\C(=O)O[C@@H]1c2cc3c(cc2[C@@H](c2cc(OC)c(O)c(OC)c2)[C@H]2C(=O)OC[C@@H]21)OCO3	–	0.9 (≈ 1.92 µM)
COc1cc([C@@H]2c3cc4c(c(O)c3C[C@H]3COC(=O)[C@@H]32)OCO4)cc(OC)c1O	0	0.09 (≈ 0.225 µM)
COc1cc([C@@H]2c3cc4c(c(O[C@@H]5O[C@H]6CO[C@@H](c7cccs7)O[C@H]6[C@H](O)[C@@H]5O)c3C[C@H]3COC(=O)[C@@H]32)OCO4)cc(OC)c1O	25	2 (≈ 3.05 µM)
COc1cc([C@@H]2c3cc4c(c(OC(=O)CCC(=O)O)c3C[C@H]3COC(=O)[C@@H]32)OCO4)cc(OC)c1O	0	0.01 (≈ 0.02 µM)
COc1cc([C@@H]2c3cc4c(c(OC(C)=O)c3C[C@H]3COC(=O)[C@@H]32)OCO4)cc(OC)c1O	0	0.01 (≈ 0.0226 µM)
COc1cc([C@@H]2c3cc4c(cc3[C@@H](OC(=O)Cc3ccccc3)[C@H]3COC(=O)[C@H]23)OCO4)cc(OC)c1O	–	0.00028 (≈ 0.00054 µM)
CCC(=O)O[C@@H]1c2cc3c(cc2[C@@H](c2cc(OC)c(O)c(OC)c2)[C@H]2C(=O)OC[C@@H]21)OCO3	0	1 (≈ 2.19 µM)
COc1cc([C@@H]2c3cc4c(cc3[C@@H](O[C@@H]3O[C@@H]5CO[C@@H](C)O[C@H]5[C@H](O)[C@H]3O)[C@H]3COC(=O)[C@H]23)OCO4)cc(OC)c1O [ETOPOSIDE]	> 88	0.12 (≈ 0.204 µM)
CCO[C@@H]1c2cc3c(cc2[C@@H](c2cc(OC)c(O)c(OC)c2)[C@H]2C(=O)OC[C@@H]21)OCO3	25	1.1 (≈ 2.57 µM)
COc1cc([C@@H]2c3cc4c(cc3[C@@H](OC(=O)c3ccccc3C(=O)O)[C@H]3COC(=O)[C@H]23)OCO4)cc(OC)c1O	–	0.8 (≈ 1.46 µM)
COc1cc([C@@H]2c3cc4c(c(OC)c3C[C@H]3COC(=O)[C@@H]32)OCO4)cc(OC)c1O	25	0.001 (≈ 0.00241 µM)
COc1cc([C@@H]2c3cc4c(cc3[C@@H](OC(=O)CCC(=O)O)[C@H]3COC(=O)[C@H]23)OCO4)cc(OC)c1O	0	1 (≈ 2 µM)
COc1cc([C@@H]2c3cc4c(c(OC(=O)Cc5ccccc5)c3C[C@H]3COC(=O)[C@@H]32)OCO4)cc(OC)c1O	–	0.01 (≈ 0.0193 µM)
COc1cc([C@@H]2c3cc4c(cc3[C@@H](OC)[C@H]3COC(=O)[C@H]23)OCO4)cc(OC)c1O	25	1.1 (≈ 2.65 µM)
COc1cc([C@@H]2c3cc4c(c(O[C@@H]5O[C@H]6CO[C@@H](C)O[C@H]6[C@H](O)[C@@H]5O)c3C[C@H]3COC(=O)[C@@H]32)OCO4)cc(OC)c1O	–	2 (≈ 3.4 µM)
CCS[C@@H]1c2cc3c(cc2[C@@H](c2cc(OC)c(O)c(OC)c2)[C@H]2C(=O)OC[C@@H]21)OCO3	25	1.1 (≈ 2.47 µM)
COc1cc([C@@H]2c3cc4c(cc3[C@@H](OC(C)=O)[C@H]3COC(=O)[C@H]23)OCO4)cc(OC)c1O	25	0.2 (≈ 0.452 µM)
COc1cc([C@@H]2c3cc4c(c(O[C@@H]5O[C@@H](CO)[C@@H](O)[C@H](O)[C@@H]5O)c3C[C@H]3COC(=O)[C@@H]32)OCO4)cc(OC)c1O	25	1.1 (≈ 1.96 µM)
CCCC(=O)Oc1c2c(cc3c1OCO3)[C@@H](c1cc(OC)c(O)c(OC)c1)[C@H]1C(=O)OC[C@@H]1C2	25	0.004 (≈ 0.0085 µM)
COc1cc([C@@H]2c3cc4c(c(OC(=O)OCc5ccccc5)c3C[C@H]3COC(=O)[C@@H]32)OCO4)cc(OC)c1O	25	0.01 (≈ 0.0187 µM)
